We go through 10 compounds from ChEMBL document CHEMBL1122567, “Conformationally restricted congeners of dopamine derived from octahydrobenzo[g]quinoline and octahydrobenzo[f]quinoline” (J Med Chem, 1984).

For experiment [1], the species on record is Rattus norvegicus. Description: Compound was evaluated for inhibition of binding of [3H]spiroperidol to rat caudate tissue. The class given is functional, organism-based.
Experiment [2] has as its system Felis catus. Description: Compound was evaluated for the inhibition of the cardioaccelerator nerve of the cat at a dose 4 umol/kg (n = 3). The class given is functional. The gist of the method:
(§1)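 Cats were anaesthetised with pentobarbital sodium (30 mg/kg) injected into the thoracic cavity. The right cardioaccelerator nerve was isolated and stimulated through bipolar platinum electrodes at 2 Hz, 2-ms pulses and supramaximal voltage, usually for 30 s. Arterial pressure was recorded from the right femoral artery, and heart rate by cardiotachometer. The highest dose tested was 4 µmol/kg, with n = 3.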

Experiment [3] is filed under the species Rattus norvegicus. Description: Compound was evaluated for inhibition of binding of [3H]dopamine to rat caudate tissue. The class given is functional, organism-based.
Experiment [4] deals with Felis catus. The experiment is described as follows: Compound was evaluated for the inhibition of the cardioaccelerator nerve of the cat; I - inactive at a dose 4 umol/kg (n = 3). The class given is functional, organism-based. The gist of the method: as §1
In experiment [5] the test system is Felis catus. Description: Compound was evaluated for the inhibition of the cardioaccelerator nerve of the cat at a dose 4 umol/kg. The format is functional. In outline:
as §1

The structures appear in SMILES notation. The source made the active and inactive calls. The rule behind the calls is not given here. Bounds are passed on as bounds.

For `CCN1CCC[C@@H]2c3cc(O)cc(O)c3CC[C@H]21`, the IC50 was 2400 nM in the experiment filed under Rattus norvegicus [1] and 90 nM in the experiment filed under Rattus norvegicus [3]. Further, in the experiment with Felis catus [2], it took a dose of 0.0021 µmol/kg to reach the 50% effect level (ED50).

Turning to `CCCN1CCC[C@@H]2c3cc(O)cc(O)c3CC[C@H]21`, the IC50 in the experiment listed under Rattus norvegicus [1] was determined as 1000 nM; in the experiment filed under Rattus norvegicus [3], 40 nM. Further, the ED50 in the experiment on Felis catus [2] was found to be 0.0047 µmol/kg.

Take `CCN1CCC[C@@H]2Cc3c(O)cc(O)cc3C[C@H]21`: the results for the half-inhibitory concentration (IC50) in the experiment listed under Rattus norvegicus [1] and in the experiment filed under Rattus norvegicus [3] were 32000 nM and 440 nM, respectively. Further, the ED50 entry in the experiment with Felis catus [4] is “inactive”.

With `Oc1cc(O)c2c(c1)[C@@H]1CCCN[C@H]1CC2`, the IC50 turned out to be 25000 nM in the experiment listed under Rattus norvegicus [1] and 1000 nM in the experiment listed under Rattus norvegicus [3].

Take `Oc1cc(O)c2c(c1)C[C@H]1NCCC[C@@H]1C2`: the values for the IC50 in the experiment listed under Rattus norvegicus [1] and in the experiment filed under Rattus norvegicus [3] were 264000 nM and 12800 nM, respectively. For the same compound, the ED50 result in the experiment with Felis catus [4] is “inactive”.

Regarding `Oc1cc(O)c2c(c1)[C@@H]1CCCN[C@@H]1CC2`, the 50% inhibitory concentration (IC50) worked out at 113000 nM in the experiment listed under Rattus norvegicus [1] and 11100 nM in the experiment listed under Rattus norvegicus [3].

As for `CCCN1CCC[C@H]2c3cc(O)cc(O)c3CC[C@H]21`, the IC50 stood at 11000 nM in the experiment filed under Rattus norvegicus [1] and 1700 nM in the experiment listed under Rattus norvegicus [3]. The compound further displayed an ED50 in the experiment on Felis catus [5] of more than 4 µmol/kg.

For the compound `CCCN1CCC[C@@H]2Cc3c(O)cc(O)cc3C[C@H]21`, the values for the IC50 in the experiment listed under Rattus norvegicus [1] and in the experiment filed under Rattus norvegicus [3] were 15000 nM and 370 nM, respectively. Moreover, the ED50 in the experiment with Felis catus [2] was determined as 1.74 µmol/kg.

With `CCN1CCC[C@H]2c3cc(O)cc(O)c3CC[C@H]21`, the IC50 was found to be 10000 nM in the experiment listed under Rattus norvegicus [1] and 430 nM in the experiment filed under Rattus norvegicus [3]. In the experiment with Felis catus [5], this compound returned an ED50 of more than 4 µmol/kg.

Compound `CN1CCc2cccc3c2[C@H]1Cc1ccc(O)c(O)c1-3` [APOMORPHINE] gave an IC50 in the experiment listed under Rattus norvegicus [1] of 1100 nM. In addition, it took a dose of 0.022 µmol/kg to reach the 50% effect level in the experiment on Felis catus [2] (ED50).

Usually IC50 stands for the midpoint of a concentration-inhibition curve. High values mean weaker potency, low ones greater potency. For orientation: ED50 means the midpoint of the dose-response relation.
